In PMC6763203 (Molecular pharmaceutics, 2019):

Legend:
[1] = Hepatic microsome stability assay; assay type: in vitro ADME, mouse
[2] = Hepatic microsome stability assay; assay type: in vitro ADME, human
[3] = Plasma protein binding by equilibrium dialysis; assay type: in vitro ADME, human; details: 5 μM, 37 °C, 6 hours
Method in brief: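 Equilibrium dialysis with test compound at 5 μM initial in the plasma chamber against PBS in the receiver chamber. Shaken at 37 °C for 6 h. Samples from both chambers were matrix-matched to 1:1 plasma:PBS and quantified by LC-MS/MS. Fraction bound = ([plasma] – [PBS]) / [plasma]. Run in triplicate.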

[4] = system: S. aureus ATCC 29213; test: Prevention of biofilm formation, microtiter dish assay; assay type: cell-based, Staphylococcus aureus; details: 2 μg/mL, 24 h
Method in brief: (§1)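 Static biofilm prevention assay with S. aureus ATCC 29213 or MRSA clinical isolates from local hospitals in central China. Strains were grown in TSB plus 1% glucose in 96-well tissue-culture plates with test compound (0.0125–8 μg/mL) for 24 h. Wells were washed with sterile water and stained with 0.1% (w/v) crystal violet. Stain was solubilised in 95% ethanol and read at 540 nm. Results are reduction in biofilm mass, from three independent experiments in triplicate.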

[5] = system: MRSA; test: as above; assay type: cell-based, Staphylococcus aureus; details: for inhibition of biofilm formation: 0.0125–8 μg/mL, 24 h
Method in brief: as §1

[6] = system: MRSA; test: MRSA mouse peritonitis model; assay type: in vivo; details: for MRSA in blood or kidney of the survived mice: 14 days after administration
[7] = mouse, liver microsomes, pH 7.4

Structure (SMILES) | Intrinsic Clearance ([1]; mouse liver microsomes 1 mg/mL, 1 μM compound) | T1/2 ([1]; mouse liver microsomes 1 mg/mL, 1 μM compound, 37 °C) | Intrinsic Clearance ([2]; human liver microsomes) | Plasma Protein Binding, Bound [3] | Plasma Protein Binding, Free [3] | reduction of biofilm formation [4] | inhibition of biofilm formation [5] | MRSA in blood or kidney of the survived mice [6] | mice survival ([6]; C57BL/6J mice, 50 mg/kg i.p. at 1 h and 5 h post infection, 14 days) | half-life at 1 μM [1, 7] | microsomal CLint at 1 μM [1, 7] | microsomal CLint at 1 μM ([2]; human, liver microsomes, pH 7.4) | biofilm reduction, comparison of PTM with PTM-2t [5]
CCSC1CC(=O)C(C)(CCC(=O)Nc2c(O)ccc(C(=O)O)c2O)C2C3CC4CC12CC4(C)O3 (centres unmarked) [2t] | 46 µL/min/mg | 15.0 min | 32.0 µL/min/mg | 35.0% | 65.0% | over 95% | dose-dependently inhibited | a significant number of MRSAs was still present | 80% | – | – | – | –
CC12C[C@@]34C=CC(=O)[C@@](C)(CCC(=O)Nc5c(O)ccc(C(=O)O)c5O)C3[C@H](CC1C4)O2 (some centres unmarked) [PTM, platensimycin, reference compound] | – | – | – | 66.0% | – | over 95% | dose-dependently inhibited | – | – | 13.6 min | 51 µL/min/mg | 14 µL/min/mg | reduced more biofilm from MRSA than PTM-2t
CN[C@H](CC(C)C)C(=O)N[C@H]1C(=O)N[C@@H](CC(N)=O)C(=O)N[C@H]2C(=O)N[C@H]3C(=O)N[C@H](C(=O)N[C@H](C(=O)O)c4cc(O)cc(O)c4-c4cc3ccc4O)[C@H](O)c3ccc(c(Cl)c3)Oc3cc2cc(c3O[C@@H]2O[C@H](CO)[C@@H](O)[C@H](O)[C@H]2O[C@H]2C[C@](C)(N)[C@H](O)[C@H](C)O2)Oc2ccc(cc2Cl)[C@H]1O [vancomycin, reference compound] | – | – | – | – | – | – | – | Only a few MRSA were present | – | – | – | – | –
